We go through 18 compounds from publication PMC9048702 (RSC Advances, 2020).

Where “and” joins values, the source holds several entries; their conditions need not be identical. Identical values can stand only once. Like-named read-outs stand apart in the source and are kept apart here. Marks after values point to notes of the source that are not given here.

One data set has as its system MCF7 cells. The experiment in a line: MTT anti-proliferative assay, MCF7. It is filed as cell-based, human. To be noted: MCF7, 48 h, read-out: IC50 MCF7. In short, it runs like this:
(§1)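 HepG2 (passage 11), MCF7 (passage 13) and normal WI-38 fibroblasts were seeded at […]. Cells were exposed to test compound at 0.5, 1, 10, 20, 50 and 100 μM for 48 h, then incubated with MTT for 4 h. Formazan was dissolved in DMSO and read at 570 nm. Untreated and doxorubicin-treated cells were included. IC50 came from dose–response curves, mean ± SEM of two independent experiments.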
On the technique in general: Tetrazolium dyes change colour on reduction, which living cells bring about.

For the next data set, the system named is HepG2 cells. The experiment in a line: MTT anti-proliferative assay, HepG2. To be noted: HepG2, 48 h, read-out: IC50 HepG2. Type of data set: cell-based, human. In a few lines: as §1
The next data set concerns WI-38 cells. The data set is described as follows: MTT assay, normal fibroblasts WI-38. Type of data set: cell-based. To be noted: read-out: IC50 WI-38, WI-38 normal fibroblasts, 48 h, mean ± SEM.
In a further data set the test system is txnrd1. The experiment in a line: qRT-PCR expression of txnrd1 in HepG2. It is filed as cell-based, human. The following applies: for Fold induction from untreated cells Txnrd1: HepG2, 8 h incubation at IC50 concentration, mean ± SEM; for down-regulation (inhibition) of txnrd1 expression: HepG2, 8 h.
The next data set has as its system caspase 3. The data set is described as follows: qRT-PCR expression of caspase 3 in HepG2. It is filed as cell-based, human. The following applies: HepG2, 8 h incubation at IC50 concentration, mean ± SEM. A general note: Real-time PCR tracks product formation cycle by cycle.
For the next data set, the system named is p53. The data set is described as follows: qRT-PCR expression of p53 in HepG2. It is filed as cell-based, human. The following applies: HepG2, 8 h incubation at IC50 concentration, mean ± SEM.
The test system of data set [1] is HepG2, MCF7 and WI-38 cells. The experiment in a line: MTT anti-proliferative assay, cell lines summarised together in text. Type of data set: cell-based. The following applies: Homo sapiens. In a few lines:
as §1

Data set [2] has as its system topoisomerase II (Topo II). The data set is described as follows: Topo II concentration in HepG2 cells, sandwich ELISA. Type of data set: cell-based, human. The following applies: HepG2, IC50 concentration, 8 hours. Background: An ELISA detects its analyte on a solid surface through an enzyme-linked reagent.
The subject of a further data set is cleaved caspase 3. The experiment in a line: Active cleaved caspase 3 activity in HepG2, colorimetric kit. Type of data set: cell-based, human. To be noted: HepG2, IC50 concentration, 12 h.
The test system of a further data set is cdk1. The data set is described as follows: qRT-PCR expression of cdk1 in HepG2. Type of data set: cell-based, human. The following applies: for inhibition in cdk1 expression: HepG2, 8 h.
Data set [3] deals with p38 mitogen-activated protein kinase (MAPK). The experiment in a line: MAPK concentration in HepG2 cells, sandwich ELISA. It is filed as cell-based, human. To be noted: HepG2, IC50 concentration, 8 hours.
Setting [4] is: read-out: IC50 against cancer cell lines.

As usually defined, the IC50 is the midpoint of a concentration-inhibition curve. Regarding `O=C(CSc1nnc(-c2n[nH]c(=O)c3ccccc23)o1)Nc1ccc(Cl)cc1` [Compound 4d, N-(4-Chlorophenyl)-2-((5-(4-oxo-3,4-dihydrophthalazin-1-yl)-1,3,4-oxadiazol-2-yl)thio)acetamide], the figures for the IC50 in the data set on MCF7 cells (Homo sapiens) and in the data set with HepG2 cells (Homo sapiens) were 49.5 ± 3.9 µM and 53.9 ± 3.8 µM, respectively.

Regarding `Cc1ccc(NC(=O)CSc2nnc(-c3n[nH]c(=O)c4ccccc34)o2)cc1` [Compound 4c, 2-((5-(4-Oxo-3,4-dihydrophthalazin-1-yl)-1,3,4-oxadiazol-2-yl)thio)-N-(p-tolyl)acetamide], the IC50 came out at 36.3 ± 3.2 µM in the data set with MCF7 cells (Homo sapiens) and 28.1 ± 2.9 µM with HepG2 cells (Homo sapiens).

As for `Cc1ccc(NCSc2nnc(-c3nn(CNc4ccc(C)cc4)c(=O)c4ccccc34)o2)cc1` [Compound 7a, 2-((p-Tolylamino)methyl)-4-(5-(((p-tolylamino)methyl)thio)-1,3,4-oxadiazol-2-yl)phthalazin-1(2H)-one], the results for the IC50 in the data set on MCF7 cells (Homo sapiens) and in the data set on HepG2 cells (Homo sapiens) were 26.2 ± 2.5 µM and 23.5 ± 2.8 µM, respectively.

Turning to `O=c1c2ccccc2c(-c2nnc(SCNc3ccccc3Cl)o2)nn1CNc1ccccc1Cl` [Compound 7c, 2-(((2-Chlorophenyl)amino)methyl)-4-(5-((((2-chlorophenyl)amino)methyl)thio)-1,3,4-oxadiazol-2-yl)phthalazin-1(2H)-one], the IC50 in the data set on MCF7 cells (Homo sapiens) was found to be 15.4 ± 1.2 µM; in the data set on WI-38 cells, 23.2 ± 1.2 µM; in the data set with HepG2 cells (Homo sapiens) it was 17.2 ± 1.9 µM.

As to `O=c1[nH]nc(-c2nnc(SCNC3CCCCC3)o2)c2ccccc12` [Compound 7g, 4-(5-(((Cyclohexylamino)methyl)thio)-1,3,4-oxadiazol-2-yl)phthalazin-1(2H)-one], the results for the IC50 in the data set with MCF7 cells (Homo sapiens) and in the data set on HepG2 cells (Homo sapiens) were 45.5 ± 3.8 µM and 42.9 ± 3.7 µM, respectively.

For the compound `O=C(CSc1nnc(-c2n[nH]c(=O)c3ccccc23)o1)c1ccccc1` [Compound 2c, 4-(5-((2-Oxo-2-phenylethyl)thio)-1,3,4-oxadiazol-2-yl)phthalazin-1(2H)-one], the IC50 in the data set with MCF7 cells (Homo sapiens) came out at 57.3 ± 4.2 µM; in the data set on HepG2 cells (Homo sapiens) it was 66.1 ± 4.5 µM.

Regarding `O=c1c2ccccc2c(-c2nnc(SCNc3ccc(Cl)cc3)o2)nn1CNc1ccc(Cl)cc1` [Compound 7b, 2-(((4-Chlorophenyl)amino)methyl)-4-(5-((((4-chlorophenyl)amino)methyl)thio)-1,3,4-oxadiazol-2-yl)phthalazin-1(2H)-one], the figures for the IC50 with MCF7 cells (Homo sapiens) and in the data set with HepG2 cells (Homo sapiens) were 31.3 ± 2.8 µM and 33.3 ± 3.4 µM, respectively.

Consider `O=c1[nH]nc(-c2nnc(SCc3ccccc3)o2)c2ccccc12` [Compound 2b, 4-(5-(Benzylthio)-1,3,4-oxadiazol-2-yl)phthalazin-1(2H)-one], for which the IC50 in the data set on MCF7 cells (Homo sapiens) turned out to be 68.2 ± 4.4 µM; in the data set on HepG2 cells (Homo sapiens), 58.9 ± 4 µM.

With `CCSc1nnc(-c2n[nH]c(=O)c3ccccc23)o1` [Compound 2a, 4-(5-(Ethylthio)-1,3,4-oxadiazol-2-yl)phthalazin-1(2H)-one], the values for the IC50 in the data set with MCF7 cells (Homo sapiens) and with HepG2 cells (Homo sapiens) were 55.8 ± 4 µM and 61.3 ± 4.2 µM, respectively.

Consider `NS(=O)(=O)c1ccc(NC(=O)CSc2nnc(-c3n[nH]c(=O)c4ccccc34)o2)cc1` [Compound 4b, 2-((5-(4-Oxo-3,4-dihydrophthalazin-1-yl)-1,3,4-oxadiazol-2-yl)thio)-N-(4-sulfamoylphenyl)acetamide], for which the IC50 in the data set with MCF7 cells (Homo sapiens) was above 100 µM; in the data set on HepG2 cells (Homo sapiens), 83.9 ± 5.2 µM.

On to `CC(=O)c1ccc(NC(=O)CSc2nnc(-c3n[nH]c(=O)c4ccccc34)o2)cc1` [Compound 4a, N-(4-Acetylphenyl)-2-((5-(4-oxo-3,4-dihydrophthalazin-1-yl)-1,3,4-oxadiazol-2-yl)thio)acetamide], for which the IC50 is 76.2 ± 4.7 µM with MCF7 cells (Homo sapiens) and 72.6 ± 4.8 µM with HepG2 cells (Homo sapiens).

For `O=c1c2ccccc2c(-c2nnc(SCNc3ccc([N+](=O)[O-])cc3)o2)nn1CNc1ccc([N+](=O)[O-])cc1` [Compound 7e, 2-(((4-Nitrophenyl)amino)methyl)-4-(5-((((4-nitrophenyl)amino)methyl)thio)-1,3,4-oxadiazol-2-yl)phthalazin-1(2H)-one], in the data set on txnrd1, the “Fold induction from untreated cells Txnrd1” value is listed as 1.11 ± 0.10 fold. The “Fold induction from untreated cells Caspase 3” value in the data set on caspase 3 was 2 fold and 2.22 ± 0.14 ^a fold. Also, the “Fold induction from untreated cells p53” value in the data set on p53 was 2 fold and 2.02 ± 0.08 ^a fold. Besides, the IC50 in the data set with MCF7 cells (Homo sapiens) was 8.4 ± 0.9 µM; in the data set on WI-38 cells it was 21.6 ± 1.8 µM; in the data set on HepG2 cells (Homo sapiens) it was 7 ± 1.5 µM; in data set [1] (setting [4]) it was 5.5 to 15 µM.

For `O=c1c2ccccc2c(-c2nnc(SCNc3cccnc3)o2)nn1CNc1cccnc1` [Compound 7f, 2-((Pyridin-3-ylamino)methyl)-4-(5-(((pyridin-3-ylamino)methyl)thio)-1,3,4-oxadiazol-2-yl)phthalazin-1(2H)-one], the IC50 with MCF7 cells (Homo sapiens) amounted to 20.8 ± 1.9 µM; with HepG2 cells (Homo sapiens), 21.8 ± 2.3 µM.

As to `COc1ccc(NCSc2nnc(-c3nn(CNc4ccc(OC)cc4)c(=O)c4ccccc34)o2)cc1` [Compound 7d, 2-(((4-Methoxyphenyl)amino)methyl)-4-(5-((((4-methoxyphenyl)amino)methyl)thio)-1,3,4-oxadiazol-2-yl)phthalazin-1(2H)-one], the “Fold induction from untreated cells Txnrd1” value in the data set on txnrd1 turned out to be 1.02 ± 0.16 fold. Further, the “Fold induction from untreated cells Caspase 3” value in the data set on caspase 3 was 2 fold and 1.96 ± 0.09 ^a fold. Further, the “decrease in Topo II concentration” value in [2] amounted to 31%. The “Fold induction from untreated cells p53” value in the data set with p53 is 2 fold and 2.16 ± 0.12 ^a fold. The IC50 in the data set on MCF7 cells (Homo sapiens) was 5.5 ± 0.4 µM; in the data set with HepG2 cells (Homo sapiens), 6.3 ± 0.7 µM; in data set [1] (setting [4]) it was 5.5 to 15 µM.

Turning to `O=c1[nH]nc(-c2nnc(S)o2)c2ccccc12` [Compound 1, 4-(5-mercapto-1,3,4-oxadiazol-2-yl)phthalazin-1(2H)-one], in the data set with txnrd1, the “down-regulation (inhibition) of txnrd1 expression” value worked out at 33% and the “Fold induction from untreated cells Txnrd1” value came to 0.67 ± 0.03 fold. For the same compound, the “Fold induction from untreated cells Caspase 3” value in the data set on caspase 3 is on record as 3.10 ± 0.21 ^a fold. Moreover, the “decrease in Topo II concentration” value in data set [2] stood at 84%. In the data set with cleaved caspase 3, the “elevation in activity of active cleaved caspase 3 compared to untreated cells” value is recorded as around 7 fold. In addition, the “inhibition in cdk1 expression” value in the data set with cdk1 is given as around 78%. For the same compound, the “Fold induction from untreated cells Cdk1” value with cdk1 (HepG2, 8 h incubation at IC50 concentration, mean ± SEM) is recorded as 0.22 ± 0.03 ^a fold. Besides, in the data set with p53, the “Fold induction from untreated cells p53” value was 3.83 ± 0.11 ^a fold. Moreover, the “reduction in MAPK concentration compared to untreated cells” value in data set [3] worked out at 84%. In the data set with MCF7 cells (Homo sapiens), the IC50 was 4.9 ± 0.8 µM. Further, the IC50 in the data set on HepG2 cells (Homo sapiens) came to 4.5 ± 1.1 µM.

As to `COc1cccc2c1C(=O)c1c(O)c3c(c(O)c1C2=O)C[C@@](O)(C(=O)CO)C[C@@H]3O[C@H]1C[C@H](N)[C@H](O)[C@H](C)O1` [DOX, Doxorubicin, reference compound], in the data set with txnrd1, the “down-regulation (inhibition) of txnrd1 expression” value is listed as 56%. The “decrease in Topo II concentration” value in [2] is 87%. Also, in the data set with cdk1, the “inhibition in cdk1 expression” value is around 75%. Further, the “reduction in MAPK concentration compared to untreated cells” value in data set [3] turned out to be 85%. Also, the values for the IC50 (with MCF7 cells (Homo sapiens); with HepG2 cells (Homo sapiens); in [1] (read-out: IC50 against all cells investigated)) were 4.2 ± 0.2 µM, 4.5 ± 0.3 µM and 4 to 7 µM, respectively.

Turning to “S-(5-(4-Oxo-3,4-dihydrophthalazin-1-yl)-1,3,4-oxadiazol-2-yl)2-(2-isonicotinoylhydrazinyl)ethanethioate [Compound 3]”, the concentration for half-maximal inhibition (IC50) was found to be 40 ± 3.6 µM in the data set on MCF7 cells (MTT, mean ± SEM); 44.6 ± 4.2 µM in the data set on WI-38 cells; 38.4 ± 3.5 µM in the data set with HepG2 cells (MTT, mean ± SEM).

Turning to `O=C(CSc1nnc(-c2n[nH]c(=O)c3ccccc23)o1)c1cccc([N+](=O)[O-])c1` [Compound 2d, 4-(5-((2-(3-Nitrophenyl)-2-oxoethyl)thio)-1,3,4-oxadiazol-2-yl)phthalazin-1(2H)-one], the concentration for half-maximal inhibition (IC50) in the data set with MCF7 cells (Homo sapiens) and in the data set with HepG2 cells (Homo sapiens) was above 100 µM in each case.
